Experiment [1] in a line: Selectivity ratio of IC50 for cisplatin-resistant human SKOV3/DDP cells to IC50 for cisplatin sensitive human SKOV3 cells. It is filed as functional. In a few lines:
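IC50 determined in resistant SK-OV-3/CDDP cells divided by IC50 in parental SK-OV-3 cells. Each IC50 by MTT, three separate experiments each in triplicate.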

The test system of a further experiment is MG-63. Briefly: Antiproliferative activity against human MG63 cells after 48 hrs by MTT assay. It is filed as functional, cell-based. As to conditions: MG-63, 48 h. In a few lines:
(§1)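 MTT read-out of antiproliferative activity across cancer lines HepG-2, NCI-H460, MGC-803, A549 and MG-63 and normal liver line HL-7702. IC50 given as mean ± S.D. of three separate experiments, each run in triplicate.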
In general terms: Formazan colour is commonly taken as a measure of viable cells.

The test system of a further experiment is NCI-H460. Briefly: Antiproliferative activity against human NCI-H460 cells after 48 hrs by MTT assay. It is filed as functional, cell-based. As to conditions: NCI-H460, 48 h. The method, boiled down:
as §1

For another experiment, the system named is A549. Briefly: Antiproliferative activity against human A549 cells after 48 hrs by MTT assay. As to conditions: A549, 48 h. It is filed as functional, cell-based. The method, boiled down:
as §1

The subject of another experiment is SK-OV-3. Briefly: Growth inhibition of cisplatin sensitive human SKOV3 cells after 48 hrs by MTT assay. It is filed as functional, cell-based. As to conditions: SK-OV-3, 48 h. In a few lines:
(§2)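 MTT growth inhibition in the paired ovarian lines, cisplatin-sensitive SK-OV-3 and cisplatin-resistant SK-OV-3/CDDP. IC50 given as mean ± S.D. of three separate experiments, each in triplicate.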

Experiment [2] can be described thus: Inhibition of TNF-alpha induced NF-kappaB activation in human A549 cells after 7 hrs by Bright-Glo luciferase reporter gene assay. It is filed as cell-based. Particulars: Homo sapiens, A549, 7 h; read-out: IC50. The method, boiled down: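 A549 cells transiently cotransfected with an NF-κB-Luc reporter and stimulated with TNF-α. Luciferase read-out of inhibition gives IC50, the mean of at least three independent experiments each with triplicates.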

The test system of a further experiment is L02. Briefly: Antiproliferative activity against human HL-7702 cells after 48 hrs by MTT assay. It is filed as functional, cell-based. Particulars: L02, 48 h. In a few lines:
as §1

Experiment [3] in a line: Growth inhibition of cisplatin-resistant human SKOV3/DDP cells after 48 hrs by MTT assay. It is filed as functional. Particulars: SK-OV-3, 48 h. The method, boiled down: as §2
A further experiment has as its system MGC-803. Briefly: Antiproliferative activity against human MGC803 cells after 48 hrs by MTT assay. It is filed as functional, cell-based. As to conditions: MGC-803, 48 h. The method, boiled down: as §1
The subject of the next experiment is HepG2. Briefly: Antiproliferative activity against human HepG2 cells after 48 hrs by MTT assay. It is filed as functional, cell-based. Particulars: HepG2, 48 h. In a few lines: as §1

Eleven compounds from ChEMBL document CHEMBL4382268, “Glycyrrhetinic acid derivatives containing aminophosphonate ester species as multidrug resistance reversers that block the NF-κB pathway and cell proliferation” (Bioorg Med Chem Lett, 2018) can be followed below.

As a reminder, the IC50 is the concentration needed to halve the response being measured.

As for `CC1(C)[C@@H](O)CC[C@]2(C)[C@H]3C(=O)C=C4[C@@H]5C[C@@](C)(C(=O)O)CC[C@]5(C)CC[C@@]4(C)[C@]3(C)CC[C@@H]12` [ENOXOLONE], the “Ratio IC50” value in experiment [1] was 1.08. Also, the IC50 was above 50 µM with MG-63; 37.6 µM in the experiment with NCI-H460; 36.1 µM in the experiment with A549; 45.6 µM with SK-OV-3; above 30 µM in experiment [2]; above 50 µM in the experiment with L02. Further, the IC50 in [3] is 49.4 µM; with MGC-803, above 50 µM; in the experiment with HepG2, 44.5 µM.
For the compound `CCOP(=O)(OCC)C(Nc1ccc(CC(=O)NCCCNC(=O)[C@@]2(C)CC[C@]3(C)CC[C@]4(C)C(=CC(=O)[C@@H]5[C@@]6(C)CC[C@H](OC(C)=O)C(C)(C)[C@@H]6CC[C@]54C)[C@@H]3C2)cc1)c1ccccc1` (stereo partly drawn), the IC50 with MG-63 was 25.3 µM; in the experiment with NCI-H460 it was 23.2 µM; in the experiment on A549, 30.3 µM; in experiment [2] it was 22.1 µM; in the experiment with L02 it was above 50 µM; in the experiment on MGC-803, 21 µM. Further, inhibition with HepG2 was half-maximal at 31.6 µM (IC50).
Take `CCOP(=O)(OCC)C(Nc1ccc(CC(=O)NCCCCNC(=O)[C@@]2(C)CC[C@]3(C)CC[C@]4(C)C(=CC(=O)[C@@H]5[C@@]6(C)CC[C@H](O)C(C)(C)[C@@H]6CC[C@]54C)[C@@H]3C2)cc1)c1ccccc1` (stereo partly drawn): the IC50 was 27.8 µM in the experiment on MG-63; 30.5 µM in the experiment with NCI-H460; 33.2 µM in the experiment on A549; 25.1 µM in experiment [2]; above 50 µM in the experiment on L02; 36.3 µM in the experiment on MGC-803. For the same compound, the midpoint of inhibition with HepG2, the IC50, lay at 37.1 µM.
Regarding `CCOP(=O)(OCC)C(Nc1ccc(CC(=O)NCCCNC(=O)[C@@]2(C)CC[C@]3(C)CC[C@]4(C)C(=CC(=O)[C@@H]5[C@@]6(C)CC[C@H](O)C(C)(C)[C@@H]6CC[C@]54C)[C@@H]3C2)cc1)c1ccccc1` (stereo partly drawn), the half-maximal inhibitory concentration (IC50) in the experiment with MG-63 was 31 µM; with NCI-H460, 46.1 µM; in the experiment on A549, 36 µM; in experiment [2], 28.2 µM; in the experiment with L02, above 50 µM; in the experiment on MGC-803, 31.1 µM. In the experiment with HepG2, this compound returned an IC50 of 40.4 µM.
As to `CCOP(=O)(OCC)C(Nc1ccc(CC(=O)NCCCCNC(=O)[C@@]2(C)CC[C@]3(C)CC[C@]4(C)C(=CC(=O)[C@@H]5[C@@]6(C)CC[C@H](O)C(C)(C)[C@@H]6CC[C@]54C)[C@@H]3C2)cc1)c1cccc(OC)c1` (stereo partly drawn), the IC50 was 45.6 µM in the experiment on MG-63; 39.2 µM with NCI-H460; 48.3 µM in the experiment with A549; 29.4 µM in [2]; above 50 µM with L02; above 50 µM in the experiment on MGC-803. For the same compound, the IC50 with HepG2 came out at 46.4 µM.
Regarding `CCOP(=O)(OCC)C(Nc1ccc(CC(=O)NCCCNC(=O)[C@@]2(C)CC[C@]3(C)CC[C@]4(C)C(=CC(=O)[C@@H]5[C@@]6(C)CC[C@H](OC(C)=O)C(C)(C)[C@@H]6CC[C@]54C)[C@@H]3C2)cc1)c1cccc(OC)c1` (stereo partly drawn), the IC50 in the experiment on MG-63 was 39.5 µM; with NCI-H460 it was 31.7 µM; in the experiment with A549, 39.3 µM; in [2] it was above 30 µM; with L02, above 50 µM; with MGC-803, 36.7 µM. In addition, half-maximal inhibition with HepG2 (IC50) was put at 38.2 µM.
For the compound `CCOP(=O)(OCC)C(Nc1ccc(CC(=O)NCCCCNC(=O)[C@@]2(C)CC[C@]3(C)CC[C@]4(C)C(=CC(=O)[C@@H]5[C@@]6(C)CC[C@H](O)C(C)(C)[C@@H]6CC[C@]54C)[C@@H]3C2)cc1)c1ccc(F)cc1` (stereo partly drawn), the IC50 in the experiment on MG-63 was 12.4 µM; in the experiment on NCI-H460, 19.4 µM; with A549, 19.8 µM; in experiment [2], 6.09 µM; in the experiment on L02, above 50 µM; in the experiment on MGC-803, 18.3 µM. In the experiment with HepG2, half-maximal inhibition (IC50) required 20.2 µM.
In the case of `CCOP(=O)(OCC)C(Nc1ccc(CC(=O)NCCCNC(=O)[C@@]2(C)CC[C@]3(C)CC[C@]4(C)C(=CC(=O)[C@@H]5[C@@]6(C)CC[C@H](OC(C)=O)C(C)(C)[C@@H]6CC[C@]54C)[C@@H]3C2)cc1)c1ccc(F)cc1` (stereo partly drawn), in experiment [1], the “Ratio IC50” value stood at 1.32. For the same compound, the IC50 in the experiment on MG-63 is 13.7 µM; in the experiment with NCI-H460 it was 14.9 µM; in the experiment with A549, 15 µM; in the experiment with SK-OV-3 it was 10.1 µM; in experiment [2], 3.01 µM; in the experiment on L02, above 50 µM. In addition, the IC50 amounted to 13.4 µM in experiment [3], 16.3 µM in the experiment on MGC-803 and 15.3 µM with HepG2.
For `CCOP(=O)(OCC)C(Nc1ccc(CC(=O)NCCCCNC(=O)[C@@]2(C)CC[C@]3(C)CC[C@]4(C)C(=CC(=O)[C@@H]5[C@@]6(C)CC[C@H](OC(C)=O)C(C)(C)[C@@H]6CC[C@]54C)[C@@H]3C2)cc1)c1cccc(F)c1` (stereo partly drawn), the IC50 is 22.8 µM in the experiment with MG-63; 28.2 µM with NCI-H460; 26.4 µM in the experiment on A549; 27.4 µM in experiment [2]; above 50 µM with L02; 21 µM in the experiment with MGC-803. Further, in the experiment with HepG2, 21.3 µM corresponded to half-maximal inhibition (IC50).
In the case of `CCOP(=O)(OCC)C(Nc1ccc(CC(=O)NCCCCNC(=O)[C@@]2(C)CC[C@]3(C)CC[C@]4(C)C(=CC(=O)[C@@H]5[C@@]6(C)CC[C@H](O)C(C)(C)[C@@H]6CC[C@]54C)[C@@H]3C2)cc1)c1ccc(Br)cc1` (stereo partly drawn), the IC50 in the experiment on MG-63 was 24.6 µM; in the experiment with NCI-H460, 25.2 µM; with A549, 24.9 µM; in experiment [2], 16.3 µM; with L02 it was above 50 µM; in the experiment with MGC-803, 30.9 µM. In the experiment with HepG2, this compound came in with an IC50 of 29.2 µM.
In the case of `CCOP(=O)(OCC)C(Nc1ccc(CC(=O)NCCCCNC(=O)[C@@]2(C)CC[C@]3(C)CC[C@]4(C)C(=CC(=O)[C@@H]5[C@@]6(C)CC[C@H](O)C(C)(C)[C@@H]6CC[C@]54C)[C@@H]3C2)cc1)c1cccc(Br)c1` (stereo partly drawn), the IC50 with MG-63 was above 50 µM; in the experiment with NCI-H460, above 50 µM; in the experiment on A549 it was above 50 µM; in experiment [2], above 30 µM; in the experiment on L02, above 50 µM; with MGC-803, above 50 µM. In the experiment on HepG2, this compound gave an IC50 above 50 µM.
